Assay type in all cases: functional, Pituitary gland cell
Assay [1] is filed under the species Rattus norvegicus. Briefly: Percent in vito intrinsic activity (IA) was evaluated in pituitary cell culture assay. The gist of the method:
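ACTH release assay in cultured rat anterior pituitary cells from male Sprague–Dawley rats: 3-day culture, 1 h preincubation in 0.1% BSA medium, 3 h peptide exposure, ACTH in medium by radioimmunoassay. Intrinsic activity = ACTH released at maximal analogue dose divided by ACTH released at maximal CRF dose, ×100.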

The species entered for assay [2] is Rattus norvegicus. Briefly: In vitro for agonist activity by measuring release of ACTH by rat pituitary cells in culture relative to human Corticotropin-Releasing factor (CRF). The gist of the method:
(§1)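 Male Sprague–Dawley rat anterior pituitary cells, collagenase-dissociated, plated at 0.16 × 10⁶ cells/well in 2% FBS medium. After 3 days, washed into 0.1% BSA medium, preincubated 1 h, washed again, then exposed to peptide for 3 h. Medium ACTH measured by radioimmunoassay.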

Assay [3] is filed under the species Rattus norvegicus. In words: Agonist activity by measuring release of ACTH by rat pituitary cells in culture relative to ovine Corticotropin-Releasing factor (CRF). An outline of the steps:
as §1

Drawing on ChEMBL document CHEMBL1131019, “Minimal-size, constrained corticotropin-releasing factor agonists with i-(i+3) Glu-Lys and Lys-Glu bridges” (1998), this text covers IA and Potency for five compounds.

For the compound `CCCC[C@H](NC(=O)[C@H](CCC(=O)O)NC(=O)[C@H](CC(C)C)NC(=O)[C@H](CCCC)NC(=O)[C@H](CCC(=O)O)NC(=O)[C@H](CCCN=C(N)N)NC(=O)[C@H](CC(C)C)NC(=O)[C@H](CC(C)C)NC(=O)[C@H](Cc1c[nH]cn1)NC(=O)[C@@H](Cc1ccccc1)NC(=O)[C@@H](NC(=O)[C@H](CC(C)C)NC(=O)[C@H](CC(=O)O)NC(=O)[C@H](CC(C)C)NC(C)=O)[C@@H](C)O)C(=O)N[C@@H](C)C(=O)N[C@@H](CCCCN)C(=O)N[C@@H](C)C(=O)N[C@@H](CCC(=O)O)C(=O)N[C@@H](CCC(N)=O)C(=O)N[C@@H](CCC(=O)O)C(=O)N[C@@H](C)C(=O)N[C@@H](CCC(=O)O)C(=O)N1C(=O)[C@H](C)NC(=O)[C@H](C)NC(=O)[C@@H](N)CCC(=O)NCCCC[C@H]1C(=O)N[C@@H](CC(N)=O)C(=O)N[C@@H](CCCN=C(N)N)C(=O)N[C@@H](CC(C)C)C(=O)N[C@@H](CC(C)C)C(=O)N[C@@H](CC(C)C)C(=O)N[C@@H](CCC(=O)O)C(=O)N[C@@H](CCC(=O)O)C(=O)N[C@@H](C)C(N)=O`, in assay [1], the IA is on record as 93%. The same compound gave a Potency in assay [2] of 0.073.

Consider `CCCC[C@H](NC(=O)[C@H](CCC(=O)O)NC(=O)[C@H](CC(C)C)NC(=O)[C@@H](NC(=O)[C@H](CCC(=O)O)NC(=O)[C@H](CCCN=C(N)N)NC(=O)[C@H](CC(C)C)NC(=O)[C@@H]1CCC(=O)NCCCC[C@H](NC(=O)[C@H](CC(C)C)NC(=O)[C@H](CC(=O)O)NC(=O)[C@H](CC(C)C)NC(=O)[C@H](CO)NC(=O)[C@@H](NC(=O)[C@@H]2CCCN2C(=O)[C@@H]2CCCN2C(C)=O)[C@@H](C)CC)C(=O)N[C@H](Cc2ccccc2)C(=O)N[C@@H](Cc2c[nH]cn2)C(=O)N1)C(C)C)C(=O)N[C@@H](C)C(=O)N[C@@H](CCCN=C(N)N)C(=O)N[C@@H](C)C(=O)N[C@@H](CCC(=O)O)C(=O)N[C@@H](CCC(N)=O)C(=O)N[C@@H](CC(C)C)C(=O)N[C@@H](C)C(=O)N[C@@H](CCC(N)=O)C(=O)N[C@@H](CCC(N)=O)C(=O)N[C@@H](C)C(=O)N[C@@H](Cc1c[nH]cn1)C(=O)N[C@@H](CO)C(=O)N[C@@H](CC(N)=O)C(=O)N[C@@H](CCCN=C(N)N)C(=O)N[C@@H](CCCCN)C(=O)N[C@@H](CC(C)C)C(=O)N[C@@H](CCCC)C(=O)N[C@@H](CCC(=O)O)C(=O)N[C@H](C(=O)N[C@H](C(N)=O)[C@@H](C)CC)[C@@H](C)CC`, for which, in assay [3], the Potency was 0.0004.

In the case of `CCCC[C@H](NC(=O)[C@H](CCC(=O)O)NC(=O)[C@H](CC(C)C)NC(=O)[C@@H](NC(=O)[C@H](CCC(=O)O)NC(=O)[C@H](CCCN=C(N)N)NC(=O)[C@H](CC(C)C)NC(=O)[C@@H]1CCCCNC(=O)CC[C@H](NC(=O)[C@H](CC(C)C)NC(=O)[C@H](CC(=O)O)NC(=O)[C@H](CC(C)C)NC(=O)[C@H](CO)NC(=O)[C@@H](NC(=O)[C@@H]2CCCN2C(=O)[C@@H]2CCCN2C(C)=O)[C@@H](C)CC)C(=O)N[C@H](Cc2ccccc2)C(=O)N[C@@H](Cc2c[nH]cn2)C(=O)N1)C(C)C)C(=O)N[C@@H](C)C(=O)N[C@@H](CCCN=C(N)N)C(=O)N[C@@H](C)C(=O)N[C@@H](CCC(=O)O)C(=O)N[C@@H](CCC(N)=O)C(=O)N[C@@H](CC(C)C)C(=O)N[C@@H](C)C(=O)N[C@@H](CCC(N)=O)C(=O)N[C@@H](CCC(N)=O)C(=O)N[C@@H](C)C(=O)N[C@@H](Cc1c[nH]cn1)C(=O)N[C@@H](CO)C(=O)N[C@@H](CC(N)=O)C(=O)N[C@@H](CCCN=C(N)N)C(=O)N[C@@H](CCCCN)C(=O)N[C@@H](CC(C)C)C(=O)N[C@@H](CCCC)C(=O)N[C@@H](CCC(=O)O)C(=O)N[C@H](C(=O)N[C@H](C(N)=O)[C@@H](C)CC)[C@@H](C)CC`, the Potency in assay [3] was determined as 1.4.

As for `CC[C@H](C)[C@H](NC(=O)[C@H](CO)NC(=O)[C@H](CC(C)C)NC(=O)[C@H](CO)NC(=O)[C@H]1CCCN1C(=O)[C@H](CC(N)=O)NC(=O)[C@@H](N)CC(=O)O)C(=O)N[C@@H](CC(=O)O)C(=O)N[C@@H](CC(C)C)C(=O)N[C@H](C(=O)N[C@@H](Cc1ccccc1)C(=O)N[C@@H](Cc1c[nH]cn1)C(=O)N[C@@H](CC(C)C)C(=O)N[C@@H](CC(C)C)C(=O)N[C@@H](CCCN=C(N)N)C(=O)N[C@H](C(=O)N[C@@H](CC(C)C)C(=O)N[C@@H](CC(C)C)C(=O)N[C@@H](CCC(=O)O)C(=O)N[C@@H](CC(C)C)C(=O)N[C@@H](C)C(=O)N[C@@H](CCCN=C(N)N)C(=O)N[C@H](C(=O)N[C@@H](CCC(N)=O)C(=O)N[C@@H](CO)C(=O)N[C@@H](CCC(N)=O)C(=O)N[C@@H](CCCN=C(N)N)C(=O)N[C@@H](CCC(=O)O)C(=O)N[C@@H](CCCN=C(N)N)C(=O)N[C@@H](C)C(=O)N[C@@H](CCC(=O)O)C(=O)N[C@@H](CCC(N)=O)C(=O)N[C@@H](CC(N)=O)C(=O)N[C@@H](CCCN=C(N)N)C(=O)N[C@H](C(=O)N[C@H](C(=O)N[C@@H](Cc1ccccc1)C(=O)N[C@@H](CC(=O)O)C(=O)N[C@@H](CO)C(=O)N[C@H](C(N)=O)C(C)C)[C@@H](C)CC)[C@@H](C)CC)[C@@H](C)O)[C@@H](C)O)[C@@H](C)O` (stereo in doubt; 37), the Potency in assay [2] was found to be 2.9.

In assay [3], `CCCC[C@H](NC(=O)[C@H](CCCN=C(N)N)NC(=O)[C@H](CC(C)C)NC(=O)[C@H](CC(C)C)NC(=O)[C@H](CCC(=O)O)NC(=O)[C@H](CC(C)C)NC(=O)[C@H](CC(C)C)NC(=O)[C@H](CC(C)C)NC(=O)[C@H](CC(=O)O)NC(=O)[C@@H](NC(=O)[C@H](CO)NC(=O)[C@@H](NC(=O)[C@@H]1CCCN1C(=O)[C@@H]1CCCN1C(=O)CNC(=O)[C@H](CCC(=O)O)NC(=O)[C@@H]1CCCN1)[C@@H](C)CC)[C@@H](C)CC)C(=O)N[C@@H](CCCC)C(=O)N[C@H](C(=O)N[C@@H](CCC(=O)O)C(=O)N[C@H](C(=O)N[C@@H](CCC(=O)O)C(=O)N[C@@H](CCCCN)C(=O)N[C@@H](CCC(N)=O)C(=O)N[C@@H](CCC(=O)O)C(=O)N[C@@H](CCCCN)C(=O)N[C@@H](CCC(=O)O)C(=O)N[C@@H](CCCCN)C(=O)N1C(=O)[C@@H](C)NC(=O)[C@H](CCC(N)=O)NC(=O)[C@@H](N)CCC(=O)NCCCC[C@H]1C(=O)N[C@H](CC(N)=O)C(=O)N[C@H](CC(N)=O)C(=O)N[C@H](CCCN=C(N)N)C(=O)N[C@H](CC(C)C)C(=O)N[C@H](CC(C)C)C(=O)N[C@H](CC(C)C)C(=O)N[C@H](CC(=O)O)C(=O)N[C@@H](C(=O)N[C@@H](C(N)=O)[C@H](C)CC)[C@H](C)O)[C@@H](C)CC)[C@@H](C)CC` had a Potency of 5.73.
